Results published in ChEMBL document CHEMBL3244422, “Synthesis and biological activity of beta-melanotropins and analogues” (1977).
Where a SMILES comes first, the peptide text is derived from it. The star is where a group is joined. For = O=C*

How the values were obtained:
[1] = Lipolytic activity in isolated rabbit fat cells assessed as glycerol production per gram of cells at 37 ng measured every hour relative to beta-c1-MSH; assay type: functional, Oryctolagus cuniculus
[2] = Lipolytic activity in isolated rabbit fat cells assessed as glycerol production per gram of cells at 37 ng measured every hour; assay type: functional, Oryctolagus cuniculus
[3] = Lipolytic activity in isolated rabbit fat cells assessed as glycerol production per gram of cells at 111 ng measured every hour; assay type: functional, Oryctolagus cuniculus
[4] = system: Zone of skin; assay: Melanotropic activity in frog skin assessed as skin darkening at 6 ng relative to beta-c1-MSH; assay type: functional, Anura
In short: (§1)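 Skin-darkening activity of the synthetic peptides measured in vitro on isolated frog skin.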

[5] = system: Zone of skin; assay: Melanotropic activity in frog skin assessed as skin darkening at 18 ng relative to control; assay type: functional, Anura; in short: as §1
[6] = system: Zone of skin; assay: Melanotropic activity in frog skin assessed as skin darkening at 6 ng relative to control; assay type: functional, Anura; in short: as §1
[7] = Lipolytic activity in isolated rabbit fat cells assessed as glycerol production per gram of cells at 22 ng measured every hour; assay type: functional, Oryctolagus cuniculus
[8] = system: Zone of skin; assay: Melanotropic activity in frog skin assessed as skin darkening at 8.1 ng relative to control; assay type: functional, Anura; in short: as §1
[9] = system: Zone of skin; assay: Melanotropic activity in frog skin assessed as skin darkening at 2.7 ng relative to control; assay type: functional, Anura; in short: as §1
[10] = Lipolytic activity in isolated rabbit fat cells assessed as glycerol production per gram of cells at 22 ng measured every hour relative to beta-b-MSH; assay type: functional, Oryctolagus cuniculus
[11] = Lipolytic activity in isolated rabbit fat cells assessed as glycerol production per gram of cells at 66 ng measured every hour; assay type: functional, Oryctolagus cuniculus
[12] = system: Zone of skin; assay: Melanotropic activity in frog skin assessed as skin darkening at 2.7 ng relative to beta-b-MSH; assay type: functional, Anura; in short: as §1
[13] = system: Zone of skin; assay: Melanotropic activity in frog skin assessed as skin darkening at 2.3 ng relative to control; assay type: functional, Anura; in short: as §1
[14] = system: Zone of skin; assay: Melanotropic activity in frog skin assessed as skin darkening at 6.9 ng relative to control; assay type: functional, Anura; in short: as §1
[15] = system: Zone of skin; assay: Melanotropic activity in frog skin assessed as skin darkening at 2.6 ng relative to control; assay type: functional, Anura; in short: as §1
[16] = system: Zone of skin; assay: Melanotropic activity in frog skin assessed as skin darkening at 7.8 ng relative to control; assay type: functional, Anura; in short: as §1
[17] = system: Zone of skin; assay: Melanotropic activity in frog skin assessed as skin darkening at 2.6 ng relative to beta-b-MSH; assay type: functional, Anura; in short: as §1
[18] = Lipolytic activity in isolated rabbit fat cells assessed as glycerol production per gram of cells at 1100 ng measured every hour relative to beta-c1-MSH; assay type: functional, Oryctolagus cuniculus
[19] = Lipolytic activity in isolated rabbit fat cells assessed as glycerol production per gram of cells at 1100 ng measured every hour; assay type: functional, Oryctolagus cuniculus
[20] = Lipolytic activity in isolated rabbit fat cells assessed as glycerol production per gram of cells at 3300 ng measured every hour; assay type: functional, Oryctolagus cuniculus
[21] = system: Zone of skin; assay: Melanotropic activity in frog skin assessed as skin darkening at 3 ng relative to control; assay type: functional, Anura; in short: as §1
[22] = system: Zone of skin; assay: Melanotropic activity in frog skin assessed as skin darkening at 9 ng relative to control; assay type: functional, Anura; in short: as §1

| Molecule | Activity [1] | Activity [2] | Activity [3] | Activity [4] | Activity [5] | Activity [6] | Activity [7] | Activity [11] | also measured |
| --- | --- | --- | --- | --- | --- | --- | --- | --- | --- |
| CSCC[C@H](NC(=O)[C@H](CCCCN)NC(=O)[C@H](Cc1ccc(O)cc1)NC(=O)[C@@H]1CCCN1C(=O)CNC(=O)CNC(=O)[C@@H](N)CC(=O)O)C(=O)N[C@@H](CCC(N)=O)C(=O)N[C@@H](Cc1cnc[nH]1)C(=O)N[C@@H](Cc1ccccc1)C(=O)N[C@@H](CCCNC(=N)N)C(=O)N[C@@H](Cc1cn(C=O)c2ccccc12)C(=O)NCC(=O)N[C@@H](CO)C(=O)N1CCC[C@H]1C(=O)N1CCC[C@H]1C(=O)N[C@@H](CCCCN)C(=O)N[C@@H](CC(=O)O)C(=O)O (H-DGGPYKMQHFRW(For)GSPPKD-OH) | 10.2% | 1.09 µmol | 2.05 µmol | 39.7% | 52.4% | 32.8% |  |  |  |
| CSCC[C@H](NC(=O)[C@H](CCCCN)NC(=O)[C@H](Cc1ccc(O)cc1)NC(=O)[C@@H]1CCCN1C(=O)CNC(=O)[C@H](CO)NC(=O)[C@@H](N)CC(=O)O)C(=O)N[C@@H](CCC(=O)O)C(=O)N[C@@H](Cc1cnc[nH]1)C(=O)N[C@@H](Cc1ccccc1)C(=O)N[C@@H](CCCNC(=N)N)C(=O)N[C@@H](Cc1c[nH]c2ccccc12)C(=O)NCC(=O)N[C@@H](CO)C(=O)N1CCC[C@H]1C(=O)N1CCC[C@H]1C(=O)N[C@@H](CCCCN)C(=O)N[C@@H](CC(=O)O)C(=O)O (stereo in doubt; form 1) | 40.2% | 1.78 µmol | 2.96 µmol |  |  |  | 1.18 µmol | 3.61 µmol | Activity [8]: 49.6%; Activity [9]: 30.1%; Activity [10]: 95.5%; Activity [12]: 120.2% |
| CSCC[C@H](NC(=O)[C@H](CCCCN)NC(=O)[C@H](Cc1ccc(O)cc1)NC(=O)[C@@H]1CCCN1C(=O)CNC(=O)[C@H](CO)NC(=O)[C@@H](N)CC(=O)O)C(=O)N[C@@H](CCC(=O)O)C(=O)N[C@@H](Cc1cnc[nH]1)C(=O)N[C@@H](Cc1ccccc1)C(=O)N[C@@H](CCCNC(=N)N)C(=O)N[C@@H](Cc1c[nH]c2ccccc12)C(=O)NCC(=O)N[C@@H](CO)C(=O)N1CCC[C@H]1C(=O)N1CCC[C@H]1C(=O)N[C@@H](CCCCN)C(=O)N[C@@H](CC(=O)O)C(=O)O (stereo in doubt; form 2) |  |  |  |  |  |  | 1.38 µmol | 3.76 µmol | Activity [13]: 29.1%; Activity [14]: 44.6% |
| H-DEGPYKMEHFRWGSPPKD-OH |  |  |  |  |  |  | 1.62 µmol | 3.49 µmol | Activity [15]: 49.6%; Activity [10]: 102.4%; Activity [16]: 69.8%; Activity [17]: 355.6% |
| H-DGGPYKMQHFRFGSPPKD-OH |  |  |  | 28% | 38.2% | 26.2% |  |  | Activity [18]: 0.006%; Activity [19]: 1.29 µmol; Activity [20]: 1.63 µmol |
| H-DGGPYKMQHFRWGSPPKD-OH |  | 2.94 µmol | 3.6 µmol |  | 71% | 62% |  |  | Activity [21]: 32.7%; Activity [22]: 63.5% |
| H-DGGPYKMQHGRWGSPPKD-OH |  |  |  | 0.8% | 7.8% | 5.5% |  |  | Activity [18]: 0.001%; Activity [19]: 0.19 µmol; Activity [20]: 0.37 µmol |
| H-DGGPYKMRHFRWGSPPKD-OH | 34.2% | 1.73 µmol | 3.12 µmol | 10.5% | 24.6% | 17.1% |  |  |  |
